Assay results reported in ChEMBL document CHEMBL3526146, “In vitro and in vivo metabolism and pharmacokinetics of BMS-562086, a potent and orally bioavailable corticotropin-releasing factor-1 receptor antagonist” (Drug Metab Dispos, 2012).
pIC50: −log10 of the molar value. Values belong to the compound of their own block, whether it stands above or below them.

Key:
[1] = Drug metabolism in bile duct-cannulated Sprague-Dawley rat urine assessed as DPH-124921metabolite level at 30 mg/kg, po after 12 hrs by LC-MS/MS analysis; type: ADME, organism-based; set-up: dose 30 mg/kg, route oral; details: in vivo
How it was run: (§1)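 Male bile-duct-cannulated Sprague-Dawley rats (n=3), fasted overnight, received 30 mg/kg by gavage in 0.5% methylcellulose. Urine and bile were collected 0-12 h and pooled by equal percentage weight across animals, then centrifuged. Supernatants were profiled by LC/MS/MS. Bile was also treated with β-glucuronidase in pH 4.8 acetate buffer, 37°C, 16 h.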

[2] = Drug metabolism in bile duct-cannulated Sprague-Dawley rat urine assessed as BMS-572273 metabolite level at 30 mg/kg, po after 12 hrs by LC-MS/MS analysis; type: ADME, organism-based; set-up: dose 30 mg/kg, route oral; details: in vivo; how it was run: as §1
[3] = Terminal half life in Sprague-Dawley rat at 5 mg/kg, po; type: ADME, organism-based; set-up: dose 5 mg/kg, route oral; details: in vivo, read-out: beta t1/2 (converted)
How it was run: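 Male Sprague-Dawley rats (n=3 per route, 0.34–0.35 kg) with jugular cannulas, fasted about 18 h before and 4 h after dosing. IV dose of 1 mg/kg in 20% ethanol/saline; oral dose of 5 mg/kg by gavage in 0.5% methylcellulose. Plasma sampled 0–96 h and assayed by LC/MS/MS (LLOQ 1.00 ng/ml). Noncompartmental analysis.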

[4] = AUC (infinity) in beagle dog at 1 mg/kg, iv; type: ADME, organism-based, Canis lupus familiaris; set-up: time infinity, dose 1 mg/kg, route intravenous; details: plasma
How it was run: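 Male beagle dogs (n=3, 10.1-12.7 kg) in a one-way IV/PO crossover with one-week washout, fasted ~15 h pre-dose and 4 h post-dose. Dosing was 1 mg/kg IV bolus into the saphenous vein in DMA:propylene glycol:water (1:7:2), or 5 mg/kg gavage in 0.5% methylcellulose. Blood was sampled 0-96 h. Plasma was assayed by LC/MS/MS (LLOQ 1.00 ng/ml) with noncompartmental analysis; Cmax was observed directly.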

[5] = Plasma clearance in beagle dog at 1 mg/kg, iv; type: ADME, organism-based, Canis lupus familiaris; set-up: dose 1 mg/kg, route intravenous
How it was run: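 Male beagle dogs (n=3), one-way IV/PO crossover with a one-week washout, fasted about 15 h before and 4 h after dosing. IV dose of 1 mg/kg as a saphenous bolus in N,N-dimethylacetamide:propylene glycol:water (1:7:2); PO dose of 5 mg/kg by gavage in 0.5% methylcellulose. Plasma sampled 0–96 h and assayed by LC/MS/MS (LLOQ 1.00 ng/ml). Noncompartmental analysis; CL = dose/AUC(INF) after IV; F from dose-normalized AUC ratio.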

[6] = Terminal half life in beagle dog at 5 mg/kg, po; type: ADME, organism-based, Canis lupus familiaris; set-up: dose 5 mg/kg, route oral; details: in vivo, read-out: beta t1/2 (converted)
How it was run: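 Male beagles (n=3, 10.1-12.7 kg) in one-way crossover, one-week washout after IV leg; fasted ~15 h before and 4 h after dosing. Single gavage 5 mg/kg in 0.5% aqueous methylcellulose. Plasma sampled 0-96 h, parent measured by validated LC/MS/MS (1.00-1000 ng/ml). Noncompartmental analysis; Tmax taken from observed data.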

[7] = Cmax in chimpanzee at 1 mg/kg, po; type: ADME, organism-based, Pan troglodytes; set-up: dose 1 mg/kg, route oral; details: in vivo
How it was run: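 Two fasted male chimpanzees (58, 72 kg) received 1 mg/kg orally as a suspension in 0.5% methylcellulose/orange drink with 1% Tween 80 (1:1). Blood was sampled 0-96 h post-dose. Plasma was assayed by validated LC/MS/MS (LLOQ 1.00 ng/ml). Noncompartmental analysis gave AUC(INF) by the mixed log-linear trapezoidal method, with Cmax observed directly; values are mean (min, max).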

[8] = target: T1, Corticotropin-releasing factor-binding protein (Homo sapiens, UniProt P24387); experiment: Binding affinity to CRF-binding protein (unknown origin)
T1 sequence (P24387 whole entry): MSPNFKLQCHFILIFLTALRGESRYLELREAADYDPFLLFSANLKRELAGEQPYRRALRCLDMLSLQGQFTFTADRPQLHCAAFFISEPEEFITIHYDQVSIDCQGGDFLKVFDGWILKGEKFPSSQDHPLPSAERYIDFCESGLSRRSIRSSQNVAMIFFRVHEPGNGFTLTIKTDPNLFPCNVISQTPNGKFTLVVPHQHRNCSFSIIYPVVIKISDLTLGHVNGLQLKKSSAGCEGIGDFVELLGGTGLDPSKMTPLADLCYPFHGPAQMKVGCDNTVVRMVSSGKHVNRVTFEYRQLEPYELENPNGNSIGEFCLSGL

[9] = Apparent permeability from apical to basolateral side in human Caco2 cells; type: ADME, cell-based; details: Caco-2
How it was run: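 Caco-2 cells (passage 50-60) were seeded at 60,000 cells/cm2 on polycarbonate Transwells and cultured 21-25 days. Transport buffer was HBSS with 2% DMA, pH 7.4. Compound was applied apically at 25 µM at 37°C. Only monolayers with TEER 400-500 Ω cm2 at start and end were used, with mannitol as an integrity probe. Papp = (dQ/dt)/(A×C0).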

[10] = Protein binding in rat serum after 3 hrs by equilibrium dialysis; type: ADME, cell-free; details: read-out: PB (converted)
How it was run: (§2)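 Equilibrium dialysis of serum spiked to final 12.8, 25.6 and 38.5 µM against 134 mM phosphate buffer, pH 7.4, through a 10,000 Da cutoff membrane. Cells rotated at 20 rpm, 37°C, 3 h. Percent unbound taken as buffer concentration divided by serum concentration.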

[11] = Protein binding in dog serum after 3 hrs by equilibrium dialysis; type: ADME, cell-free, Canis lupus familiaris; details: read-out: PB (converted); how it was run: as §2
Serum = experiment: Metabolic stability in human serum after 3 hrs by equilibrium dialysis; type: ADME, cell-free
How it was run: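 Stability assessed in the serum samples from the equilibrium-dialysis setup: compound at final 12.8, 25.6 and 38.5 µM, dialysed against 134 mM phosphate buffer, pH 7.4, at 37°C with rotation at 20 rpm. Samples monitored for degradants over the 3-h incubation.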

[12] = Drug metabolism in beagle dog hepatocytes assessed as […] at 25 uM after 3 hrs by HPLC analysis; type: ADME, cell-based, Canis lupus familiaris, Hepatocyte
[13] = Drug metabolism in mouse hepatocytes assessed as 7-hydroxycoumarin formation at 25 uM after 3 hrs by HPLC analysis; type: ADME, cell-based, Hepatocyte
[14] = Drug metabolism in rat hepatocytes assessed as 7-hydroxycoumarin formation at 25 uM after 3 hrs by HPLC analysis; type: ADME, cell-based, Hepatocyte
[15] = Drug metabolism in beagle dog hepatocytes assessed as 7-hydroxycoumarin formation at 25 uM after 3 hrs by HPLC analysis; type: ADME, cell-based, Canis lupus familiaris, Hepatocyte
[16] = Drug metabolism in human cryopreserved hepatocytes assessed as 7-hydroxycoumarin formation at 25 uM after 3 hrs by HPLC analysis; type: ADME, cell-based, Hepatocyte
[17] = Drug metabolism in mouse hepatocytes assessed as decrease of compound level at 25 uM after 3 hrs by HPLC analysis; type: ADME, cell-based, Hepatocyte; details: read-out: Drug metabolism
[18] = Drug metabolism in cynomolgus monkey cryopreserved hepatocytes assessed as decrease of compound level at 25 uM after 3 hrs by HPLC analysis; type: ADME, cell-based, Macaca fascicularis, Hepatocyte; details: read-out: Drug metabolism
How it was run: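 Mouse, rat, dog, monkey and human hepatocytes (trypan blue viability checked) at 1.0×10^6 cells/ml in Krebs-Henseleit buffer were incubated with 25 µM compound, in duplicate. Conditions were 37°C, 95/5 O2/CO2, orbital shaking, 3 h. 7-Ethoxycoumarin and 7-hydroxycoumarin (100 µM) served as positive controls, with a cell-free negative control. Reactions were quenched with ice-cold acetonitrile, then sonicated and centrifuged; supernatants were analysed by LC/MS/MS.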

[19] = Drug metabolism in human cryopreserved hepatocytes assessed as decrease of compound level at 25 uM after 3 hrs by HPLC analysis; type: ADME, cell-based, Hepatocyte; details: read-out: Drug metabolism
[20] = Drug metabolism in rat hepatocytes assessed as at 25 uM after 3 hrs by HPLC analysis

Drug metabolism [1]: metabolite_detected
SMILES: COc1ccc(-c2c(C)nn3c(N)nc(C)nc23)c(C)n1

Drug metabolism [2]: metabolite_detected
SMILES: COc1ccc(-c2c(C)nn3c(O)nc(C)nc23)c(C)n1

half-life [3]: 13.8 h
AUC(0-inf) [4]: 4.3 µM·h
clearance [5]: 11.6 mL/min/kg
half-life [6]: 46.7 h
Cmax [7]: 1070 nM
pIC50 [8]: < 6.00
Papp A→B [9]: 17 ×10⁻⁶ cm/s
fraction unbound at 3 h [10]: 0.064
fraction unbound at 3 h [11]: 0.048
Stability (Serum): Stable
Drug metabolism [12]: metabolite_detected
Drug metabolism [13]: metabolite_detected
Drug metabolism [14]: metabolite_detected
Drug metabolism [15]: metabolite_detected
Drug metabolism [16]: metabolite_detected
metabolised at 3 h, 25 µM [17]: 75%
metabolised at 3 h, 25 µM [18]: 83%
metabolised at 3 h, 25 µM [19]: 40%
Drug metabolism [20]: metabolite_detected
SMILES: CC[C@@H](C)Nc1nc(C)nc2c(-c3ccc(OC)nc3C)c(C)nn12 [PEXACERFONT]
